Data reported in ChEMBL document CHEMBL4813946, “Discovery of novel 4-azaaryl-N-phenylpyrimidin-2-amine derivatives as potent and selective FLT3 inhibitors for acute myeloid leukaemia with FLT3 mutations” (Eur J Med Chem, 2021).
Calls of active or inactive are those of the source. The calls are words filed in the database; no cut-off is given here.

Experiments:
U-937 [1] = test: Induction of apoptosis in human U937 cells assessed as necrotic cells at 20 x GI50 concentration incubated for 48 hrs by annexin V-FITC staining based flow cytometry (reference value: 1.16 %); assay type: functional
[2] = target: Receptor-type tyrosine-protein kinase FLT3 (Homo sapiens) (UniProt P36888); test: Inhibition of FLT3-mediated signalling pathway in human MV4-11 cells assessed as inhibition of ERK phosphorylation upto 20 x GI50 concentration incubated for 6 hrs by western blot analysis; assay type: cell-based
Chain of Receptor-type tyrosine-protein kinase FLT3 (Homo sapiens) (P36888 whole entry): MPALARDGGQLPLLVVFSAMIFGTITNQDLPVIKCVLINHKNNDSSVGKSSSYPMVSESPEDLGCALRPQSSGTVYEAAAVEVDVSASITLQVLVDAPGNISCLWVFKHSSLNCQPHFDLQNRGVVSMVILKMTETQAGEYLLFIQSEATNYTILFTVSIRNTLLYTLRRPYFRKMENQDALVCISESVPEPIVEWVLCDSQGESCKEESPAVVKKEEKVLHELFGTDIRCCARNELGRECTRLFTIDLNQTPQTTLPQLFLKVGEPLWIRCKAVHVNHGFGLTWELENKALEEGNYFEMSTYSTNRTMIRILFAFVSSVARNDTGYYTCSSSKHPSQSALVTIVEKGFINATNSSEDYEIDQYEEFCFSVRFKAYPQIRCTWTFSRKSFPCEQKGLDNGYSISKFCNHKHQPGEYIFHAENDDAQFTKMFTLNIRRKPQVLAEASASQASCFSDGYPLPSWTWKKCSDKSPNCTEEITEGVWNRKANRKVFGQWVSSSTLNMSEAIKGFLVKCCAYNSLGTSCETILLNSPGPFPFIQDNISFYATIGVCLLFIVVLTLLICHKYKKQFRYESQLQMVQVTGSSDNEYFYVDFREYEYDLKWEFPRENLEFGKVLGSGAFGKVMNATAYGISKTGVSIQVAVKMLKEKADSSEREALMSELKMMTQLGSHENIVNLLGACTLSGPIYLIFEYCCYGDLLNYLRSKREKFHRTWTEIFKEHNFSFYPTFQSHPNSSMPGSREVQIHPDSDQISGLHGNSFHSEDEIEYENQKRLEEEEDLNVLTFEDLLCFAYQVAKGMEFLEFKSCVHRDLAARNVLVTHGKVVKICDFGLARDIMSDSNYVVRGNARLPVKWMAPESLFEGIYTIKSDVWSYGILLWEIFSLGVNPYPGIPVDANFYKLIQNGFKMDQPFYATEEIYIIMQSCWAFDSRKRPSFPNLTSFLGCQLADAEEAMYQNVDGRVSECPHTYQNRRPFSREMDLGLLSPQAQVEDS
Procedure, shortened: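 Cells lysed in phosphate lysis buffer with protease inhibitors and protein quantified. Western blots probed phospho and total STAT5, AKT, ERK, S6RP and eIF4E, plus full-length and cleaved PARP and caspase-3, with β-actin as loading control. At least two independent experiments.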

U-937 [3] = test: Induction of apoptosis in human U937 cells assessed as late apoptotic cells at 20 x GI50 concentration incubated for 48 hrs by annexin V-FITC staining based flow cytometry (reference value: 9.82 %); assay type: functional
U-937 [4] = test: Induction of apoptosis in human U937 cells assessed as necrotic cells at 5 x GI50 concentration incubated for 24 hrs by annexin V-FITC and propidium iodide staining based flow cytometry (reference value: 1.10 %); assay type: functional
U-937 [5] = test: Induction of apoptosis in human U937 cells assessed as necrotic cells at 5 x GI50 concentration incubated for 48 hrs by annexin V-FITC staining based flow cytometry (reference value: 1.16 %); assay type: functional
MV4-11 = test: Induction of apoptosis in human MV4-11 cells assessed as late apoptotic cells at 10 x GI50 concentration incubated for 48 hrs by annexin V-FITC and propidium iodide staining based flow cytometry (reference value: 6.59 %); assay type: functional

CC(=O)N1CCN(c2ccc(Nc3nccc(-c4cn(C)c5ncccc45)n3)cc2)CC1 was tested, and the Activity (U-937 [1]) was 1.73%, the inhibition [2] was “Active” and the Activity (U-937 [3]) was 14.5%. The Activity (U-937 [4]) was 1.7%, the Activity (U-937 [5]) was 1.19% and the Activity (MV4-11) was 23.5%.
